In ChEMBL document CHEMBL4425095, “Novel Cephalosporins Selectively Active on Nonreplicating Mycobacterium tuberculosis” (J Med Chem, 2016):
In brackets after ≈: the same amount, converted by molar mass.

Experiments:
Format in all cases: functional
[1] = tested on: Mycobacterium tuberculosis; assay: Antimycobacterial activity against non-replicating Mycobacterium tuberculosis mc2 6220 harboring panCD/lysA deletion mutant incubated for 7 days measured at OD580 = 0.1 by two-fold serial dilution method
Summary of the method: (§1)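 M. tuberculosis mc26220 washed twice in PBS-tyloxapol and resuspended in Sauton's-based nonreplicating medium (pH 5.0, butyrate 0.05%, BSA, tyloxapol, lysine, pantothenate, 0.5 mM NaNO2). Incubated at 1% O2, 5% CO2 with 2-fold serially diluted compound from DMSO. After 3 days, diluted 5-fold in fresh replicating medium for outgrowth at 20% O2. Reported as MIC90.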

[2] = tested on: Mycobacterium tuberculosis; assay: Antimycobacterial activity against non-replicating Mycobacterium tuberculosis mc2 6220 harboring panCD/lysA deletion mutant incubated for 7 days measured at OD580 = 0.01 by two-fold serial dilution method; summary of the method: as §1
[3] = tested on: Mycobacterium tuberculosis; assay: Antimycobacterial activity against replicating Mycobacterium tuberculosis mc2 6220 harboring panCD/lysA deletion mutant by two-fold serial dilution method
Summary of the method: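 M. tuberculosis mc26220 in replicating medium supplemented with glycerol (final 0.5%), OADC, casamino acids 0.05%, lysine 240 μg/mL and pantothenate 24 μg/mL. Exposed to 2-fold serially diluted compound from DMSO. OD580 read after 7 days at 20% O2, 5% CO2. Reported as MIC90.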

Row | SMILES | MIC90 [1] | MIC90 [2] | MIC90 [3]
1 | CCCc1noc(C2=C(C)CS[C@@H]3[C@H](NC(=O)CCc4ccccc4Cl)C(=O)N23)n1 | 1.27 µg/mL (≈ 2.84 µM) | 0.52 µg/mL (≈ 1.16 µM) | >100 µg/mL
2 | CC1=C(c2nc(C)no2)N2C(=O)[C@@H](NC(=O)OC(C)(C)C)[C@H]2SC1 | 9.16 µg/mL (≈ 26 µM) | 5.3 µg/mL (≈ 15 µM) | >100 µg/mL
3 | CCCOC(=O)C1=C(C)CS[C@@H]2[C@H](NC(=O)CCc3ccccc3)C(=O)N12 | 1.24 µg/mL (≈ 3.19 µM) | 0.6 µg/mL (≈ 1.54 µM) | 53.64 µg/mL (≈ 138 µM)
4 | CC1=C(c2nc(C)no2)N2C(=O)[C@@H](NC(=O)OCC(C)(C)C)[C@H]2SC1 | 1.03 µg/mL (≈ 2.81 µM) | – | >100 µg/mL
5 | CC1=C(C(=O)O)N2C(=O)[C@@H](NC(=O)COc3ccccc3)[C@H]2SC1 | >34.84 µg/mL | >34.84 µg/mL | >100 µg/mL
6 | CCCc1noc(C2=C(C)CS[C@@H]3[C@H](NC(=O)CCc4ccc(F)cc4)C(=O)N23)n1 | 0.91 µg/mL (≈ 2.11 µM) | 0.48 µg/mL (≈ 1.11 µM) | >100 µg/mL
7 | CC1=C(c2nc(C)no2)N2C(=O)[C@@H](NC(=O)Cc3ccccc3)[C@H]2SC1 | 1.61 µg/mL (≈ 4.35 µM) | – | >100 µg/mL
8 | C#CCNC(=O)C1=C(C)CS[C@@H]2[C@H](NC(=O)COc3ccccc3)C(=O)N12 | >38.54 µg/mL | >38.54 µg/mL | >100 µg/mL
9 | COC(=O)C1=C(C)CS[C@@H]2[C@H](NC(=O)COc3ccc(OC)cc3)C(=O)N12 | 4.28 µg/mL (≈ 10.9 µM) | 2.01 µg/mL (≈ 5.12 µM) | >100 µg/mL
10 | CCCCOC(=O)C1=C(C)CS[C@@H]2[C@H](NC(=O)CCc3ccccc3)C(=O)N12 | <0.24 µg/mL | 0.21 µg/mL (≈ 0.522 µM) | >100 µg/mL
11 | COc1ccc(OCC(=O)N[C@@H]2C(=O)N3C(C(=O)OCc4ccccc4)=C(C)CS[C@H]23)cc1 | 2.53 µg/mL (≈ 5.4 µM) | 1.54 µg/mL (≈ 3.29 µM) | >100 µg/mL
12 | CCCN(O)C(=O)C1=C(C)CS[C@@H]2[C@H](NC(=O)COc3ccccc3)C(=O)N12 | >40.55 µg/mL | >40.55 µg/mL | >100 µg/mL
13 | CC1=C(C(=O)O)N2C(=O)[C@@H](NC(=O)c3ccc(Cl)cc3)[C@H]2SC1 | >35.28 µg/mL | >35.28 µg/mL | >100 µg/mL
14 | COc1ccc(CCC(=O)N[C@@H]2C(=O)N3C(C(=O)OC4CCCC4)=C(C)CS[C@H]23)cc1 | 0.96 µg/mL (≈ 2.16 µM) | 0.84 µg/mL (≈ 1.89 µM) | 44.33 µg/mL (≈ 99.7 µM)
15 | CCOC(=O)C1=C(C)CS[C@@H]2[C@H](NC(=O)CCc3ccc(OC)cc3)C(=O)N12 | 0.51 µg/mL (≈ 1.26 µM) | 0.4 µg/mL (≈ 0.989 µM) | 21.37 µg/mL (≈ 52.8 µM)
16 | CNC(=O)C1=C(C)CS[C@@H]2[C@H](NC(=O)COc3ccccc3)C(=O)N12 | >36.14 µg/mL | >36.14 µg/mL | >100 µg/mL
17 | CCCCOC(=O)C1=C(C)CS[C@@H]2[C@H](NC(=O)CCc3ccc(Cl)cc3)C(=O)N12 | 1.24 µg/mL (≈ 2.84 µM) | 0.72 µg/mL (≈ 1.65 µM) | >100 µg/mL
18 | CCCCOC(=O)C1C(C)=CS[C@@H]2[C@H](NC(=O)COc3ccccc3)C(=O)N12 (some centres not stated) | 1.28 µg/mL (≈ 3.16 µM) | 0.79 µg/mL (≈ 1.95 µM) | >100 µg/mL
19 | CC1=C(C(N)=O)N2C(=O)[C@@H](NC(=O)COc3ccccc3)[C@H]2SC1 | >100 µg/mL | 59.68 µg/mL (≈ 172 µM) | >100 µg/mL
20 | CC1=C(c2nc(C)no2)N2C(=O)[C@@H](NC(=O)COc3ccccc3)[C@H]2SC1 | 1.85 µg/mL (≈ 4.79 µM) | 0.88 µg/mL (≈ 2.28 µM) | >100 µg/mL
21 | COC(=O)C1=C(C)CS[C@@H]2[C@H](NC(=O)[C@@H](c3ccccc3)N(C)C)C(=O)N12 | >38.95 µg/mL | >38.95 µg/mL | >100 µg/mL
22 | CCC(C)OC(=O)C1=C(C)CS[C@@H]2[C@H](NC(=O)CCc3ccc(OC)cc3)C(=O)N12 (some centres not stated) | 2.95 µg/mL (≈ 6.82 µM) | 1.57 µg/mL (≈ 3.63 µM) | >100 µg/mL
23 | CC1=C(c2nc(C)no2)N2C(=O)[C@@H](NC(=O)[C@H](N)c3ccccc3)[C@H]2SC1 | 44.05 µg/mL (≈ 114 µM) | – | >100 µg/mL
24 | CC1=C(C(=O)OCc2ccccc2)N2C(=O)[C@@H](NC(=O)COc3ccc(Cl)cc3)[C@H]2SC1 | 8.07 µg/mL (≈ 17.1 µM) | 0.87 µg/mL (≈ 1.84 µM) | >100 µg/mL
25 | COC(=O)C1=C(C)CS[C@@H]2[C@H](NC(=O)[C@H](NC(=O)OC(C)(C)C)c3ccccc3)C(=O)N12 | 18.07 µg/mL (≈ 39.2 µM) | 16.51 µg/mL (≈ 35.8 µM) | >100 µg/mL
